Read-outs that look alike come from different tables or passages of the source.
What was measured:
[1] = target: Water soluble DQ2 (sDQ2), thrombin-cleaved (human); test: peptide dissociation followed by MALDI-TOF MS
[2] = target: Water soluble DR3 (sDR3), thrombin-cleaved (human); test: peptide dissociation followed by MALDI-TOF MS
water soluble DQ2 (sDQ2) = water soluble DQ2 (sDQ2) (Homo sapiens, UniProt P01909+P01920, A45G/A70V/D89A/E106A/E77G/E98D/H199R/L107V/N214S/P84L/P87L/T103K/T109R/T172A/T60S/V78E/V99I/Y58L/Y62S/Y69I/Y79F); format: binding; details: ratio of t1/2 without DM to t1/2 with 6 μM DM; sDQ2 complexes
[3] = target: HLA-DQ2 (DQA1*0501, DQB1*0201) (Homo sapiens, UniProt P01909+P01920, A45G/A70V/D89A/E106A/E77G/E98D/H199R/L107V/N214S/P84L/P87L/T103K/T109R/T172A/T60S/V78E/V99I/Y58L/Y62S/Y69I/Y79F); details: DQ2 affinity purified from B-LCL; ref [3],[4]; cited from earlier work
water soluble DR3 (sDR3) [4] = format: binding, human; details: pH 5, without DM
Summary of the method: (§1)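 Incubated at 37°C, pH 5.0 citrate phosphate, ±6 μM soluble DM, with 35 μM competitor MT 65kDa 3-13; stopped with cold pH 7.2 buffer. Released peptides were quantified by MALDI-TOF MS against added isotopic indicator peptides.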

water soluble DR3 (sDR3) [5] = target: water soluble DR3 (sDR3) (Homo sapiens, UniProt P01903+P01911, A100K/A102G/A103R/A169T/F55Y/I96L/K41T/L162R/M171V/P40S/Q125H/Q178H/Q39Y/R42S/S66N/T106N/W38E/Y61H); format: binding; details: ratio of t1/2 without DM to t1/2 with 6 μM DM; sDR3 complex; listed as DR3-CLIP1
Summary of the method: as §1

[6] = target: HLA-DQ2 (DQA1*0501, DQB1*0201) (human (endogenous in B-LCL)); test: affinity purification with mass spectrometry
[7] = target: HLA-DQ2 (DQA1*0501, DQB1*0201) (human (endogenous in B-LCL)); test: affinity purification with mass spectrometry; remark: listed apart in the source
[8] = target: HLA-DR3 (DRA1*0101, DRB1*0301) (human (endogenous in B-LCL)); test: affinity purification with mass spectrometry

Question: Which t1/2 of DM-mediated dissociation (6 μM DM) [1] does the source give for “CLIP1 M91A released peptide of sDQ2-CLIP1 M91A” here?
Answer: 0.7 h

Question: And the t1/2 of spontaneous dissociation [1]?
Answer: 13.1 h

Question: Which results are given for “CLIP1 M91P released peptide of sDQ2-CLIP1 M91P”?
Answer: t1/2 of DM-mediated dissociation (6 μM DM) [1]: 8.9 h; t1/2 of spontaneous dissociation [1]: 93.6 h

Question: What does the source list for “CLIP1 released peptide of sDQ2-CLIP1 and sDR3-CLIP1”?
Answer: t1/2 of DM-mediated dissociation (6 μM DM) [2]: 0.25 h; t1/2 of spontaneous dissociation [2]: 61.5 h; t1/2 of DM-mediated dissociation (6 μM DM) [1]: 9 h; t1/2 of spontaneous dissociation [1]: 144 h

Question: For CLIP2 released peptide of sDQ2-CLIP2, which t1/2 of DM-mediated dissociation (6 μM DM) [1] is on record?
Answer: 5 h

Question: What about the t1/2 of spontaneous dissociation [1] of the same molecule?
Answer: 142 h

Question: Which “DM-mediated increase in dissociation” value (water soluble DQ2 (sDQ2)) does the source give for RDSGMATPLLMQALPM GALGAGSLVPR [CLIP2] here?
Answer: 28x

Question: What about the “IC50 values/affinity for DQ2 compared to conventional CLIP (CLIP1) peptides” value [3] of the same molecule?
Answer: lower

Question: For “RDSGPVSKARMATPLLMQAGAGSLVPR [CLIP1 M91A]”, which “DM-mediated increase in dissociation” value (water soluble DQ2 (sDQ2)) is on record?
Answer: 19x

Question: Which “Faster spontaneous release from DR3 compared to CLIP1 and CLIP2 from sDQ2” value (water soluble DR3 (sDR3) [4]) does the source give for RDSGPVSKMRMATPLLMQAGAGSLVPR [CLIP1] here?
Answer: 2 fold

Question: What about the “DM-mediated increase in dissociation” value (water soluble DR3 (sDR3) [5]) of the same molecule?
Answer: 246x

Question: What about the “DM-mediated increase in dissociation” value (water soluble DQ2 (sDQ2)) of the same molecule?
Answer: 16x

Question: With “RDSGPVSKPRMATPLLMQAGAGSLVPR [CLIP1 M91P]” as the molecule, how does the “DM-mediated increase in dissociation” value (water soluble DQ2 (sDQ2)) read?
Answer: 11x

Question: Which pmol of peptide eluted from 50 μg of affinity-purified class II [6] does the source give for LPKPPKPVSKMRMATPLLMQALP [Ii81-103] here?
Answer: 71.1 pmol

Question: What about the pmol of peptide eluted from 50 μg of affinity-purified class II [7] of the same molecule?
Answer: 79.5 pmol

Question: With MATPLLMQALPMGALPQ [Ii93-109] as the molecule, how does the pmol of peptide eluted from 50 μg of affinity-purified class II [6] read?
Answer: 3.8 pmol

Question: Which pmol of peptide eluted from 50 μg of affinity-purified class II [6] does the source give for PKPPKPVSKMRMATPLLMQALP [Ii82-103] here?
Answer: 36.8 pmol

Question: What about the pmol of peptide eluted from 50 μg of affinity-purified class II [8] of the same molecule?
Answer: 113 pmol

Question: What about the pmol of peptide eluted from 50 μg of affinity-purified class II [7] of the same molecule?
Answer: 16.5 pmol

Question: With LPKPPKPVSKMRMATPLLMQALPM [Ii81-104] as the molecule, how does the pmol of peptide eluted from 50 μg of affinity-purified class II [8] read?
Answer: 42.4 pmol

Question: What does the source list for MATPLLMQALPMGALP [Ii93-108]?
Answer: pmol of peptide eluted from 50 μg of affinity-purified class II [6]: 156 pmol; pmol of peptide eluted from 50 μg of affinity-purified class II [7]: 159 pmol

Question: What does the source list for LPKPPKPVSKMRMATPLLMQA [Ii81-101]?
Answer: pmol of peptide eluted from 50 μg of affinity-purified class II [6]: 88.4 pmol; pmol of peptide eluted from 50 μg of affinity-purified class II [8]: 106 pmol; pmol of peptide eluted from 50 μg of affinity-purified class II [7]: 31.5 pmol

From article PMC4143156 (Journal of immunology (Baltimore, Md. : 1950), 2008)
